Rows were chosen to be rich in hits. Some 1.9% of all compounds tested hit in one or more screens of this group.
ABHD5-PLIN5 inh – blocks binding of human ABHD5 to perilipin-5; 360,000 tested, 0.78% active; AID 602281; inhibition, % at 4 µM; Split G. princeps luciferase complementation, luminescence, 4 h;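 active = inhibition above the mean inhibition across every tested compound plus 3 SD, cut at about 22% in these data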;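 note: 0% = DMSO only wells and the 100% control is not disclosed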
Rpn11 block – blocks the human proteasome subunit Rpn11 | 360,000 tested, 0.59% active | human 26S proteasome, Ub4-pepOG fluorescence polarization; 20S core pre-blocked with epoxomicin | AID 588493 | inhibition, % at 20 µM;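 active = inhibition at 20 µM, scaled to each plate's controls, above about 33%, limit read from the data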
XiGFP reactiv – X-chromosome reactivation activator; XiGFP mouse fibroblasts, % GFP-positive cells imaging, 3 d; cells co-treated with 5-aza-dC sensitizer; scaled so ellipticine positive control = 100%; activation, % at 7.58 µM; 360,000 tested, 0.055% active; AID 743238;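 active = mean normalized replicate activation at least 10% and every replicate at or above 10%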;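 note: 0% = median of on-plate neutral control wells and 100% = ellipticine 6 µM median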
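material = 68-5-11 XiGFP fibroblast line | medium = DMEM plus 5-aza-dC sensitizer | schedule = 3 days compound exposure | benchmarks = positive control ellipticine, 6 µM final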
Rin1-Abl PPI inh – human Rin1-Abl interaction inhibition. P00519+Q13671. TR-FRET Rin1/Abl binding, biochemical. inhibition, % at 7.35 µM. 360,000 tested, 0.4% active. AID 588664; in the data active = inhibition above about 5%, passing the limit was not always enough
Target sequence (P00519 whole entry, looked up): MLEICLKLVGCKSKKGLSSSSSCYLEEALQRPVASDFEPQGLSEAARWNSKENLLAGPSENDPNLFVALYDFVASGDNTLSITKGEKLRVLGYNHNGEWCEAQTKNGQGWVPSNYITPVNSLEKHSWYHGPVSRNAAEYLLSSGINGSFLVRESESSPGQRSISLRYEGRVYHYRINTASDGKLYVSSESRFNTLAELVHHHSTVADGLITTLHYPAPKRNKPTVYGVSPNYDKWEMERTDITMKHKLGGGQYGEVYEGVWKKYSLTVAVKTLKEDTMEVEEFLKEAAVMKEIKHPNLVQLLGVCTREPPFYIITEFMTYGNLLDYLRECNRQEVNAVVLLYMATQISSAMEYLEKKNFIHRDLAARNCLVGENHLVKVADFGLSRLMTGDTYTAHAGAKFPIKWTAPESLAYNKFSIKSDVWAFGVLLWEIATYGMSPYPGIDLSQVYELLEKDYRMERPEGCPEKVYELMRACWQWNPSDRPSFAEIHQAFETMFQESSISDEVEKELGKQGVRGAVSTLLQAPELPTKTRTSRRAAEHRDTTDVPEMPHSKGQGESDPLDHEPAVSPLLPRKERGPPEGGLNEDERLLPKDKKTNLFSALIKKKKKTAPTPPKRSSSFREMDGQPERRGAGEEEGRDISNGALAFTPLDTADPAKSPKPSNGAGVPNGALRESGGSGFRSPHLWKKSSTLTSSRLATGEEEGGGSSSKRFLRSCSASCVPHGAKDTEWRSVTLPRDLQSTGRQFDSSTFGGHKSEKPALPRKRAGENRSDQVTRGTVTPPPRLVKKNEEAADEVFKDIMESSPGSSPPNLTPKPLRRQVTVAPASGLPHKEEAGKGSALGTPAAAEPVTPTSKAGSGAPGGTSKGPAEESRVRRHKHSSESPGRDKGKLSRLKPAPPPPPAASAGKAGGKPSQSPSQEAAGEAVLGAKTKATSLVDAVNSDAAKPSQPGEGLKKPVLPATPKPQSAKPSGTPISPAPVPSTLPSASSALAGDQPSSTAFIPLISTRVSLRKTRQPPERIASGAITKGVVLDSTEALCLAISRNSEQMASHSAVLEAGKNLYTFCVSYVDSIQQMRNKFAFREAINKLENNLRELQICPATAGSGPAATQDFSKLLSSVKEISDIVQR
Target sequence (Q13671 whole entry, looked up): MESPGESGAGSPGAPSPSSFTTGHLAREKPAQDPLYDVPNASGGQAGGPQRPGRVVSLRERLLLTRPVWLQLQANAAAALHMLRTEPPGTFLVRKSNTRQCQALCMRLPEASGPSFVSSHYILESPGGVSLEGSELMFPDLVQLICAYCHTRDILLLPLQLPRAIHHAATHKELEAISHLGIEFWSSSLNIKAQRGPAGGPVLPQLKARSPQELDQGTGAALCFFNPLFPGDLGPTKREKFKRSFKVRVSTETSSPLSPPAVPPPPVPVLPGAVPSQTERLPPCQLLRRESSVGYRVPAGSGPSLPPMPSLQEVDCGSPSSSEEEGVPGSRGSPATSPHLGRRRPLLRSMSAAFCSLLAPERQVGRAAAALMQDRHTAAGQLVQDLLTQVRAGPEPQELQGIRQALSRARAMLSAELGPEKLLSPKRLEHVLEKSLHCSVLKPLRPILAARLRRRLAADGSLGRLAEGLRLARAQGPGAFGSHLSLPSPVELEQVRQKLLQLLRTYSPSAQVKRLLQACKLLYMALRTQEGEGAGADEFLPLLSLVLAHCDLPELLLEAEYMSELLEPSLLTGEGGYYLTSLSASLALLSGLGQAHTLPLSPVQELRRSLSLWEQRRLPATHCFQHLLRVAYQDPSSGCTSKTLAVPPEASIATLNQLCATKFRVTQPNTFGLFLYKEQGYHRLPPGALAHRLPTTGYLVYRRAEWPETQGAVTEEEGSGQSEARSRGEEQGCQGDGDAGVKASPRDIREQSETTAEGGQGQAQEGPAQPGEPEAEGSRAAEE
NadD inh – NadD (S. aureus) enzyme inhibition; purified NadD enzyme, colorimetric absorbance read-out; inhibition, % at 20 µM; 360,000 tested, 0.78% active; AID 602399; in the data active = inhibition above about 26%
NadD inh conf – NadD (S. aureus) inhibition, single concentration confirmation. shares compounds with NadD inh. purified S. aureus NadD, colorimetric enzyme assay. inhibition, % at 20 µM. 2,000 tested, 13% active. AID 624309; in the data active = inhibition mostly above about 42%, no sharp cut-off; inactive = mostly below about 42%
* hit, by the source's call; . = no result shown.

SMILES | ABHD5-PLIN5 inh | Rpn11 block | XiGFP reactiv | Rin1-Abl PPI inh | NadD inh | NadD inh conf
C/C(=N\NC(=S)Nc1cccc(C)c1)c1cccc(N)c1 | -19.7 | 2.4 | -0.1 | 1.4 | 14.1 | .
COc1ccccc1C(=O)NCC(=O)NCc1cc(=O)n(C)c(=O)n1C | -2.1 | -2.2 | 0.0 | -2.8 | 61.8* | -2.8
Cc1cc(C)n(-c2nc(N(c3ccccc3)c3ccccc3)nc(-n3nc(C)cc3C)n2)n1 | 2.2 | 19.8 | . | 4.2 | 42.4* | 21.5
Cc1ccc(NC(=O)CN(C)Cc2nc3c(Br)cc(Br)cc3c(=O)[nH]2)cc1 | 0.1 | 23.4 | 0.0 | -0.5 | 28.7* | -1.1
O=C(CSc1nc2scc(-c3ccco3)c2c(=O)n1-c1ccccc1)NCC1CCCO1 (stereo unspecified) | 55.9* | 19.6 | . | -3.5 | 30.1* | 37.3
Cc1ccc(-n2nc3c(c2NC(=O)c2cccs2)CSC3)cc1 | 13.8 | 14.9 | . | 2.1 | 56.3* | 77.2*
O/N=C/c1ccc2ccccc2c1 | -1.2 | -6.6 | 0.2 | 2.7 | -2.8 | .
CC(=O)Nc1ccc2c(c1)C(=O)N(C)[C@H]1CC[C@H](CC(=O)Nc3cccc(F)c3)O[C@@H]1CO2 | . | . | 0.1 | . | . | .
O=C(CN1C(=O)S/C(=C\C=C\c2ccccc2)C1=O)N1CCCCC1 | 2.9 | -7.7 | . | 3.3 | 8.2 | .
Cc1ccc(CNC(=O)c2ccc(N3CCC4(CC3)CC(c3cccc(Br)c3)=NO4)c(NC(=O)c3c(Cl)cccc3Cl)c2)cc1 | -2.8 | 10.7 | -0.4 | 0.8 | 33.4* | -0.8
COc1cccc(-c2cc(C(=O)Nc3nc4ccccc4s3)c3ccccc3n2)c1 | -3.5 | 13.1 | . | -0.4 | 35.8* | 5.7
O=C(Nc1cccc(-c2nc3ccccc3s2)c1)c1cc(-n2cnnc2)ccc1Cl | 6.5 | 8.3 | . | 0.3 | 39.6* | 0.8
Cc1ccc(F)c(C2C3C=CCC(c4cccc(-c5ccc(N(C)C)cc5)c4)C3C(=O)N2Cc2ccccc2)c1 (stereo unspecified) | -5.8 | 2.6 | -0.2 | 1.2 | 43.1* | 18.2
O=C(COc1ccccc1)NCC(c1ccco1)N1CCCCC1 (stereo unspecified) | 7.8 | 1.1 | 0.1 | -1.1 | 0.4 | .
O=C(NNC(=O)c1cc(-c2ccc(Br)cc2)nc2ccccc12)c1csc(N2CCOCC2)n1 | 3.2 | -1.3 | 0.4 | -2.1 | 31.2* | 30.4
C[C@H]1CN([C@@H](C)CO)S(=O)(=O)c2ccc(-c3ccncc3)cc2O[C@H]1CN(C)Cc1ccncc1 | . | . | -0.9 | . | . | .
C[C@@H]1CN([C@@H](C)CO)C(=O)c2c(c3ccccc3n2C)-c2ccccc2CO[C@H]1CN(C)C(=O)Nc1cccc(C(F)(F)F)c1 | . | . | -0.9 | . | . | .
CN1C(=O)c2cc(NC(=O)c3cccc(F)c3)ccc2OC[C@H]2O[C@H](CC(=O)N3CCc4ccccc4C3)CC[C@H]21 | . | . | 0.0 | . | . | .
Cc1cc(C)c2sc(NNC(=O)c3ccc(S(=O)(=O)N4CCc5ccccc5C4)cc3)nc2c1 | 29.6* | 15.3 | 0.4 | -1.3 | 63.7* | 55.6*
Cc1cc2oc(=O)cc(CN3CCc4ccccc43)c2cc1Cl | 5.5 | 0.9 | . | -0.9 | 32.2* | 3.2
Cc1nc(/N=C(\N)NC(=O)N2c3ccccc3Sc3ccccc32)nc2ccccc12 | -6.2 | 1.8 | 0.1 | -2.5 | 30.6* | 19.7
C=C(C)C1CC=C(C)/C(=N\NC(=O)CNc2cccc3ccccc23)C1 (stereo unspecified) | 0.0 | 3.0 | 0.0 | 1.8 | 36.7* | 1.1
Cc1ccc(NC(=O)Nc2ccc3c(c2)C(=O)N(C)[C@H]2CC[C@@H](CC(=O)O)O[C@@H]2CO3)cc1 | . | . | -0.1 | . | . | .
Cc1cccc(-c2ccc([C@@H]3[C@@H](CO)N4C(=O)CN(C(=O)c5cnccn5)C[C@H]34)cc2)c1 | . | . | 0.7 | . | . | .
Cc1cc2oc(C(=O)Nc3ccc(S(=O)(=O)Nc4nccs4)cc3)cc(=O)c2cc1Cl | 4.8 | -1.4 | 0.3 | 2.1 | 64.5* | 23.3
SMILES | ABHD5-PLIN5 inh | Rpn11 block | XiGFP reactiv | Rin1-Abl PPI inh | NadD inh | NadD inh conf
O=C(Nc1ccn(CCCN(CCCn2ccc(NC(=O)OCc3ccccc3)nc2=O)CCc2cc3ccccc3[nH]2)c(=O)n1)OCc1ccccc1 | 5.8 | 4.1 | -0.1 | 7.4 | 70.1* | 55.0*
NC(=O)[C@H]1CC2(CC(c3cccc(NC(=O)COc4ccc(Cl)cc4)c3)=NO2)CN1C(=O)c1ccccc1C(=O)c1ccccc1 (stereo partly specified) | 17.4 | 5.5 | -0.1 | 1.0 | 31.4* | 39.8
CC[C@H](C)/C=C(C)/C=C/c1cc2c(cn1)C(=O)[C@@](C)(OC(C)=O)C(O)=C2Cl | 3.9 | -16.6 | . | -0.9 | 12.9 | .
CN(C)CCCN(C(=O)c1ccc(S(=O)(=O)N2CCc3ccccc32)cc1)c1nc2ccc(Cl)cc2s1 | -1.3 | 9.0 | 0.2 | 1.8 | 52.2* | 28.1
COc1ccc2c3c(n(C)c2c1)[C@H](CO)N(C(C)=O)CC31CN(C(=O)NC(C)C)C1 | . | . | 0.5 | . | . | .
Cc1ccc(Oc2ccc3c(c2)C(=O)N(c2ccc(S(=O)(=O)Nc4nccs4)cc2)C3=O)cc1 | -2.0 | 10.6 | . | -3.7 | 44.4* | 46.4
NC(=O)[C@H]1CC2(CC(c3cccc(NC(=O)COc4ccc(Cl)cc4)c3)=NO2)CN1C(=O)c1ccc(Cl)cc1 (stereo partly specified) | -1.8 | -10.9 | 0.0 | -2.3 | 39.7* | 28.1
CCCC(=O)NC(C)c1nc2ccccc2n1CC (stereo unspecified) | -1.7 | 0.4 | -0.1 | -2.5 | -1.0 | .
C[C@@H]1CCCCO[C@H](CN(C)Cc2ccc(C(=O)Nc3ccccc3N)cc2)[C@@H](C)CN([C@H](C)CO)C(=O)c2cc(N(C)C)ccc2O1 | . | . | 1.3 | . | . | .
CSc1ncc(Cl)c(C(=O)Nc2cccc3ccccc23)n1 | -0.7 | 4.7 | 0.0 | 0.3 | 0.5 | .
O=c1[nH]c(-c2ccc(F)cc2)nc2c1sc(=S)n2-c1ccccc1 | 3.2 | 1.3 | 0.1 | -2.3 | -0.4 | .
COc1cc2c(cc1NC(=O)c1cc(-c3ccncc3)nc3ccccc13)oc1ccccc12 | 1.7 | 29.0 | 0.0 | -6.2 | 47.6* | 5.1
c1ccc(CN(Cc2ccccc2)C(c2ccnc3ccccc23)c2nnnn2-c2ccc3c(c2)OCCO3)cc1 (stereo unspecified) | 5.1 | . | 0.0 | . | 40.3* | 34.8
O=S(=O)(N[C@H]1CC[C@@H](CCn2cc(C3(O)CCCC3)nn2)O[C@@H]1CO)c1ccc(F)cc1 | . | . | -0.2 | . | . | .
CC1(C)CC(=O)C(C=NCC2CCNCC2)=C(O)C1 | 2.2 | -2.6 | . | 0.7 | -0.8 | .
CC(C)(C)c1ccc(C(=O)Nc2nonc2-c2nc3ccccc3[nH]2)cc1 | -3.0 | 15.4 | . | 0.3 | 55.1* | 1.9
CCOc1ccc(NC(=S)NC(=O)/C=C/c2ccc(C)cc2)c([N+](=O)[O-])c1 | -5.3 | 3.2 | . | -2.0 | 6.0 | .
CC(C)C[C@H]1CNC(=S)N1C[C@H]1CCCN1C[C@H](Cc1ccccc1)N1C[C@H](Cc2ccc(O)cc2)N(CC2CCCCC2)C1=S | 10.2 | -3.9 | -0.1 | -2.2 | 35.2* | -0.3
COc1cc(/C=C/C(=O)c2ccc(NS(=O)(=O)c3ccc(C)cc3)cc2)cc(OC)c1O | 38.0* | 26.4 | 0.2 | -3.8 | 32.0* | 45.7

Screening results (PubChem)
